Assay results as given in publication PMC10362274 (iScience, 2023).

Columns and labels:
[1] = system: Tyr369-377-specific CD8^+ T cell clones; assay: IFNγ secretion assay; format: cell-based, human; conditions: 1/1 ratio with pulsed T2 cells, 24 h co-culture, ELISA, duplicates
How it was run: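 Tyrosinase-specific CD8+ T cell clones came from HLA-A2 tetramer sorting and limiting dilution. They were grown in RPMI with 8% pooled human serum and 150 IU/ml IL-2 at 37°C, 5% CO2. Clones were co-cultured 1:1 for 24 h with T2 cells pulsed with serial dilutions of native or oxidized peptide, in duplicate. IFNγ was measured by ELISA against an exponential standard curve.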

[2] = system: Tyr369-377-specific CD8^+ T cell clones; assay: Standard 4-h 51Chromium release assay, peptide-pulsed T2 cells; format: cell-based, human; conditions: EC50 = peptide concentration giving 50% maximal killing; across YMD-specific CD8^+ T cell clones
[3] = system: MAGE-A10-specific CD8^+ T cell clones; assay: as above; format: cell-based, human; conditions: n = 3 MAGE-A10-specific CD8^+ T cells; no titration of the antigenic peptides
HLA-A∗02:01 = HLA-A∗02:01 (Homo sapiens, UniProt P04439, D140Y/D185E/D98H/E176V/E277Q/G131W/G231S/I119V/I121R/I166T/I218V/L300P/L318F/N151K/N90K/P208A/P217A/Q86G/Q94H/R138H/R169H/T345S); conditions: refolded complex, ELISA
[4] = HPLC oxidation profiling of the YMD peptide using hydrogen peroxide; format: physicochemical
How it was run: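 Synthetic test peptide (~155 μM in LC-MS water) oxidized with varying hydrogen peroxide levels for 30 min at 4°C. For time courses, similar peptide level in 0.1% formic acid/2% acetonitrile with hydrogen peroxide in excess (120 mM), treated as constant for pseudo-first-order fitting. Forms resolved by RP-HPLC, fractions verified by offline MS/MS; triplicate points.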

| Substance | IFNγ released compared with native [1] | EC50 compared with the native peptide [2] | further results |
| --- | --- | --- | --- |
| M2SO: Met2 sulfoxide of the YMD peptide | no significant differences |  |  |
| M6SO: Met6 sulfoxide of the YMD peptide | released more IFNγ | significant lower values |  |
| MAGE-A10_OX: oxidized form of MAGE-A10 254-262 peptide (GLYDGMEHL; not fully specified; oxidized Met (the underlined M of GLYDGMEHL; sulfoxide or sulfone not stated)) |  |  | EC50 compared with the native peptide [3]: slightly increased |
| YM2SODGTM6SOSQV [M2SOM6SO] | released more IFNγ | significant lower values | stability of the HLA-A∗02:01-peptide complex at t0 compared with HLA-A∗02:01-N (HLA-A∗02:01): more stable at t0 |
| YMDGTMSQV [N] |  |  | time for 50% of the peptide to oxidize ([4]; 120 mM hydrogen peroxide, 4°C, pseudo-first-order kinetics, RP-HPLC UV 275 nm): ~20 min; fraction of the total found as complete oxidized to sulfone forms ([4]; 3 M hydrogen peroxide, after 10 days, RP-HPLC peak quantification): ~66%; transformation of the peptide to sulfoxide forms ([4]; hydrogen peroxide 600 mM or higher, 30 min, 4°C, RP-HPLC UV 275 nm): almost complete transformation |
